# Screening data from PubChem.
# The list is not random: actives were taken first. Their share in the collection is about 1.1%.
# DAGLB inhibitor: blocks human DAGLB lipase activity. HEK293T DAGLB membrane lysate, EnzChek fluorogenic substrate. inhibition, % at 5.17 µM. 0.059% of 340,000 active. Q8NCG7. AID 504411; in the data active = inhibition above about 34%;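 note: 0% = enzyme with vehicle and 100% = wells lacking enzyme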
# Vif imaging: blocks HIV Vif function | HEK293T cells, Vif self-association by quenched fluorescence, imaging, 24 h | AID 602346 | inhibition, % at 7.49 µM | 0.35% of 340,000 active; in the data active = inhibition above about 50%, passing the limit was not always enough
# NR2E3 ag-1: agonists of human nuclear receptor NR2E3; inhibition of corepressor binding, % at 4.78 µM; GST-NR2E3/biotin-RetCOR TR-FRET, 1536-well; 0.12% of 320,000 active;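 active = percent inhibition above the cutoff of mean plus 3 SD of all tested compounds, set per screening campaign, cut at about 20% in these data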;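 note: 0% = DMSO wells and 100% = biotin wells as full block of FRET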
# Target sequence (Q9Y5X4 whole entry, looked up): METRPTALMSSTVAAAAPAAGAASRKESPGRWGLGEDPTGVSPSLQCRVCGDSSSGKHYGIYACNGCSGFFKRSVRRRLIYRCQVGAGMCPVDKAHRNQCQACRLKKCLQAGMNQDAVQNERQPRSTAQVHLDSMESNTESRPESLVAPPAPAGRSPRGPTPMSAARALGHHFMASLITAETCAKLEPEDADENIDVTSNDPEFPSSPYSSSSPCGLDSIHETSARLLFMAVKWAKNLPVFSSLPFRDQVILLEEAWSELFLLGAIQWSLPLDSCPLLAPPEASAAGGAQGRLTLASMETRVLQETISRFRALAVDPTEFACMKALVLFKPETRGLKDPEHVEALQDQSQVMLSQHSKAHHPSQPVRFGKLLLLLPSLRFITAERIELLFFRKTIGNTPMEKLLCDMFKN
#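 Test system: GST-NR2E3 and biotin-RetCOR proteins | Quantity: 1.35 nM GST-tagged NR2E3 final | Medium: Tris pH 7.5 | Also added: 7 nM biotin-RetCOR | Dosing: Compound at 4.8 µM, single dose | Timing: 5 h at 4 °C | Detection: Time-resolved FRET | Read-out basis: Percent inhibition | Benchmarks: Biotin wells as high control, 0.6% DMSO wells as low control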
# HCV core dimer: blocks dimerization of HCV core protein; TR-FRET GST/Flag-core106 dimerization, 1536-well; inhibition, % at 5 µM; 0.33% of 300,000 active;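 active = inhibition above the mean of all tested compounds plus 3 SD, set per screening campaign, cut at about 45% in these data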
#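 Assay system: GST-tagged and Flag-tagged HCV core protein residues 1-106 / Times: compound-protein-antibody incubation 4 h at 22.5 °C / Signal: time-resolved FRET, ex 340 nm, em 617 and 671 nm / Evaluation: % inhibition based on acceptor/donor emission ratio / Benchmarks: wells lacking GST-core106 and wells with excess unlabelled core106 / Repeats: singlicate, one well per compound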
# NR2E3 ag-2: human photoreceptor-specific nuclear receptor agonism. CHO-S Gal4-NCOR/VP16-NR2E3 two-hybrid, luciferase. inhibition of corepressor binding, % at 3.98 µM. 0.35% of 360,000 active. AID 602229;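 active = inhibition above the mean of all tested compounds plus 3 SD, cut at about 70% in these data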;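 note: 0% = DMSO with NR2E3 transfected cells and 100% = cells lacking NR2E3 construct; higher means lower luciferase signal from less NR2E3 corepressor binding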
# MT1-MMP act inh: inhibitors of human MT1-MMP activation; P50281; HT1080 RFP-PRO-GFP cells, GFP/RFP ratio fluorescence, overnight; percent of plate control window, DMSO zero; GFP/RFP ratio change, % at 20 µM; 0.061% of 360,000 active; AID 651647;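 active = GFP/RFP ratio change of at least 30% with cell ATP level not reduced by more than half and red fluorescence within 50% of control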
#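 Assay system – RFP-PRO-GFP reporter HT1080 cells · Compound dosing – single dose of 20 µM compound, 1% DMSO final · Incubation – overnight compound exposure at 37 °C · Measure – GFP/RFP fluorescence ratio · Benchmarks – DMSO wells and RFP-L50D-GFP cells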
# Numbers without * were called inactive; . = no result shown.
SMILES,DAGLB inhibitor,Vif imaging,NR2E3 ag-1,HCV core dimer,NR2E3 ag-2,MT1-MMP act inh
Cc1cccc(C)c1NC(=O)C1(C)CSCC(=O)N1CCc1c[nH]c2ccccc12 (stereo unspecified),.,.,.,.,.,4
CCNc1c(C(=O)O)ccc2c1C(=O)c1ccccc1C2=O,4,3,-23,-70,-3,16
COc1ccc(NC(=O)COC(=O)Cc2c[nH]c3ccccc23)cc1Cl,-1,55*,.,.,-14,3
COc1ccc(C(=O)Nc2ccccc2C(=O)NC(Cc2ccc(O)cc2)C(=O)NNC(=O)c2ccccc2Cl)cc1 (stereo unspecified),3,-5,-2,19,5,-4
COc1ccccc1C(=O)COC(=O)C1(C)CC1(Cl)Cl (stereo unspecified),-6,71*,.,.,-28,-2
CC(C)c1ccc(S(=O)(=O)N2CCN(CC(O)CN3CCOCC3)CC2)cc1 (stereo unspecified),0,-2,0,.,-11,2
Cc1cc(S(=O)(=O)N2CCOCC2)ccc1OCC(=O)NCCN1CCOCC1,-3,71*,0,3,-2,2
Cc1ccc(S(=O)(=O)N2CCOCC2)cc1C(=O)N1CCC(Cc2ccccc2)CC1,-2,-2,-1,2,12,-4
COc1cccc(CSc2ccc(S(=O)(=O)N3CCOCC3)cc2C(=O)NCC2CCCO2)c1OC (stereo unspecified),-2,3,3,1,-13,-1
O=C(Nc1ccc(F)c(Cl)c1)c1csc([C@H]2C[C@H](O)[C@@H](CO)O2)n1,.,54*,.,.,-56,4
COc1cc(CCC(=O)N2CCN(S(=O)(=O)c3ccc(C)cc3)CC2)cc(OC)c1OC,-3,4,5,.,2,-10
Cc1ccc(-n2c(SCC(=O)Nc3ccc4c(c3)OCO4)nnc2-c2cccs2)cc1,-3,76*,0,9,0,0
CCN(CC)C(=O)Oc1ccc2oc(=O)cc(-c3cc4cccc(OC)c4o3)c2c1,-1,-4,0,12,5,-1
O=c1oc2ccccc2nc1/C=C(O)/C=C\c1ccccc1,5,.,-1,50*,-32,-1
CCN(CC)S(=O)(=O)c1cc(NC(=O)Cc2ccc(S(=O)(=O)N3CCOCC3)s2)ccc1Cl,0,-33,.,.,19,-5
CCc1ccc(NC(=O)c2ccc3c(c2)C(=O)N(Cc2ccco2)C3=O)cc1,1,7,-1,56*,-6,-5
Cc1ccc(-c2nc(NC(=O)c3nn(C)cc3[N+](=O)[O-])sc2C)cc1,1,.,-3,-1,5,-17
Clc1ccc2ccc3cccnc3c2n1,2,0,.,.,-11,-2
COc1cc(/C=N/NC(=O)C2CC(=O)N(c3ccc(C)cc3)C2)cc(OC)c1OC (stereo unspecified),-1,3,-6,8,-5,7
COc1cc(CNC[C@H]2O[C@@H](n3ccc(N)nc3=O)[C@H](O)[C@@H]2O)ccc1OCc1ccc(C)cc1,0,1,.,.,-12,-1
COc1ccc(N=Cc2ccccc2O)cc1,0,6,.,.,-11,3
Cc1ccc(N2C(=O)C3CC(c4ccccc4)=C4C5C=CC(C6C(=O)N(c7ccc(C)cc7C)C(=O)C56)C4C3C2=O)c(C)c1 (stereo unspecified),-1,3,-4,52*,-3,-5
COc1ccc2nc3cc([N+](=O)[O-])ccc3c(NNc3ccc([N+](=O)[O-])cc3)c2c1,4,67*,.,.,-9,-2
COc1ccc(S(=O)(=O)N2CCCC2CNC(=O)C(=O)NCc2cccs2)cc1 (stereo unspecified),-2,-13,-2,1,-23,-2
Cc1ccc(NC(=O)C2(C)CCN2C(=O)Cc2ccccc2Cl)cc1C (stereo unspecified),.,-13,.,.,9,-5
COc1ccc2cc(CCNS(=O)(=O)c3ccc(NC(C)=O)cc3)c(=O)[nH]c2c1,-1,57*,3,9,2,-3
COc1ccc(/C=N\NS(=O)(=O)c2ccc(Cl)cc2)cc1COc1ccccc1[N+](=O)[O-],-3,-1,0,47*,-33,-10
Cc1cccc2nc(CSc3nc4ccc([N+](=O)[O-])cc4[nH]3)c(Br)n12,3,54*,-1,17,-5,0
COc1ccc(CCNC(=O)CCN2C(=O)COc3ccccc32)cc1OC,0,126*,1,-4,1,7
